Publication PMC4678411 (Journal of Medicinal Chemistry, 2015)
In brackets after ≈: the same amount, converted by molar mass.

Experiments:
[1] = tested on: A2780 human ovarian cancer cell line; assay: Efficacy study in a mouse model of human ovarian cancer; format: in vivo, female athymic nude mice
Procedure, shortened: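 A2780 cells (RPMI 1640/10% FBS, mycoplasma-negative) implanted s.c. at 2.5 × 10^6 in 50% Matrigel into female athymic nude mice aged 7–9 weeks. Randomized at mean 188 mm3, 10 per group. Daily IP or oral-gavage doses of 0.1–1.2 mg/kg in USP saline for 30 days. Controls were vehicle and carboplatin 60 mg/kg twice weekly. Tumor volume (L × W²/2), survival and clinical signs tracked.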

[2] = tested on: alkaline phosphatase from bovine intestinal mucosa; conditions: no enzyme; cited from earlier work
[3] = Chemical hydrolysis stability study at 40-70 °C with Arrhenius extrapolation; format: physicochemical; conditions: for extrapolated pseudo-first-order rate constant (kobsd) for hydrolysis: extrapolated from Arrhenius plot; for pseudo-first-order rate constant (kobsd) of hydrolysis: pH 7.4; for half-life: pH 7.4, calculated half-life (t1/2) of hydrolysis
Procedure, shortened: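 Test compound dissolved in Sodium Chloride Injection USP at 20.0 mg/100 mL ("high") or 3.00 mg/100 mL ("low"). Flame-sealed in sterilized ampules and held at 70, 60, 50 or 40 °C, sampled at intervals over hours (70, 60 °C) or days (50, 40 °C). Analysed by HPLC. Ea came from an Arrhenius plot, which was extrapolated to give kobsd, t1/2 and t90 at 25 and 4 °C.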

[4] = tested on: HT-29 human colon adenocarcinoma cell line; assay: Efficacy study in a mouse model of human colon adenocarcinoma; format: in vivo, female athymic nude mice; conditions: for test-article related deaths: 0.9 mg/kg IP, ten mice
Procedure, shortened: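 Female athymic nude mice aged 7–9 weeks, acclimated ≥7 days. Implanted s.c. in the right flank with 1.74 × 10^6 mycoplasma-negative HT-29 cells in 50% Matrigel/medium. Randomized at mean 110 mm3, 10 per group. Dosed IP in USP saline (0.2 mL) by group-mean body weight, daily or intermittently, for 28 days. Caliper volume (L × W²/2) measured ≥twice weekly, plus necropsy tumor weight, survival, body weight and clinical signs.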

[5] = Aqueous solubility determination; format: physicochemical; conditions: pH 7.4
Procedure, shortened: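 About 5 mg excess solid in Tris buffer pH 7.4, in triplicate. Sonicated, vortexed, then shaken at 100 shakes/min at 25 °C for 24 h. Solid removed by centrifugation and filtration; filtrate diluted. Quantified by HPLC on a C18 column with photodiode-array detection, using an acetonitrile (10–70%)/10 mM sodium phosphate pH 7 gradient over 20 min.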

[6] = clinical trials, patients; cited from earlier work

Structure (SMILES): CC(C)[C@]12O[C@H]1[C@@H]1O[C@]13[C@]1(O[C@H]1C[C@H]1C4=C(CC[C@@]13C)C(=O)OC4)[C@@H]2OCOP(=O)([O-])[O-].[Na+].[Na+] [Compound 4, Sodium (((5bS,6aS,7aR,8R,8aS,9aS,9bS,10aS,10bS)-8a-Isopropyl-10b-methyl-3-oxo-1,2,3,5,5b,6,6a,8,8a,9a,9b,10b-dodecahydrotris(oxireno)[2′,3′:4b,5;2″,3″:6,7;2‴,3‴:8a,9]phenanthro[1,2-c]furan-8-yl)oxy)methyl Phosphate]
- efficacy and tolerability ([1]; intraperitoneal injection, daily doses of 0.6 or 0.9 mg/kg (data not shown)): effective and well tolerated
- efficacy ([1]; oral gavage, daily doses of 0.6 or 0.9 mg/kg, slightly higher rates of morbidity and mortality): effective
- stability in a similar assay in the absence of alkaline phosphatase [2]: stable for 1 h
- extrapolated pseudo-first-order rate constant (kobsd) for hydrolysis ([3]; 4 °C): 6.5 × 10^–6 h^–1
- extrapolated pseudo-first-order rate constant (kobsd) for hydrolysis ([3]; 25 °C): 8.6 × 10^–5 h^–1
- pseudo-first-order rate constant (kobsd) of hydrolysis ([3]; 40 °C): 0.000494 h^–1
- pseudo-first-order rate constant (kobsd) of hydrolysis ([3]; 50 °C): 0.001052 h^–1
- pseudo-first-order rate constant (kobsd) of hydrolysis ([3]; 60 °C): 0.002482 h^–1
- pseudo-first-order rate constant (kobsd) of hydrolysis ([3]; 70 °C): 0.008659 h^–1
- activation energy (Ea) of hydrolysis ([3]; from Arrhenius plot, pH 7.4, 40-70 °C): 15.2 kcal/mol
- half-life ([3]; 4 °C): 4460 days
- half-life ([3]; 25 °C): 336 days
- mice that survived until the end of the study ([4]; 0.9 mg/kg IP daily for 2 weeks followed by 3×/week): 9/10
- mice that survived until the end of the study ([4]; 0.9 mg/kg IP daily for 4 weeks): 7/10
- tumor status of all mice surviving until the end of the study ([4]; 0.9 mg/kg IP daily for 4 weeks or daily for 2 weeks followed by 3×/week): tumor free
- effect on xenograft tumors, intermittent regimens ([4]; 0.9 mg/kg IP less frequently than daily or with a break from daily dosing): effective
- test-article related deaths ([4]; QD for 2 weeks group): 1
- test-article related deaths ([4]; QD for 2 weeks then 3×/week group): 1
- test-article related deaths ([4]; QD for 4 weeks group): 3
- tolerability ([4]; IP, 0.1-0.9 mg/kg, all regimens): generally well tolerated
- effect on xenograft tumors ([4]; administered daily IP, dose levels from 0.3 to 0.9 mg/kg, 28 days): effective in reducing or eliminating xenograft tumors
- solubility enhancement by prodrug formation versus triptolide [5]: 3600 times

Structure (SMILES): CC(C)[C@]12O[C@H]1[C@@H]1O[C@]13[C@]1(O[C@H]1C[C@H]1C4=C(CC[C@@]13C)C(=O)OC4)[C@@H]2OC(=O)CCC(=O)O [omtriptolide, triptolide succinate]
- cleavage of the prodrug moiety [6]: slow and incomplete

Structure (SMILES): CC(C)[C@]12O[C@H]1[C@@H]1O[C@]13[C@]1(O[C@H]1C[C@H]1C4=C(CC[C@@]13C)C(=O)OC4)[C@@H]2O [triptolide, Triptolide, reference compound]
- solubility at 24 h ([5]; Tris buffer): 17 µg/mL (≈ 47.2 µM)
